Results taken from ChEMBL document CHEMBL2169803, “Brain Penetrant LRRK2 Inhibitor” (ACS Med Chem Lett, 2012).
Activity calls are given as the source filed them. The rule behind the calls is not given here.

Assays:
Mus musculus [1] = experiment: Inhibition of LRRK2 autophosphorylation at Ser910 and Ser935 in C57BL/6 mouse kidney at 50 mg/kg, ip by immunoblotting analysis relative to vehicle-treated control; type: functional, organism-based; set-up: dose 50 mg/kg
Mus musculus [2] = experiment: Inhibition of TBK1 in C57BL/6 mouse brain at 50 and 100 mg/kg, ip by ADP-acylphosphate probe-based mass spectrometry relative to vehicle-treated control; type: functional; conditions: C57BL/6, ip, route intraperitoneal
Summary of the method: (§1)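 KiNativ chemical proteomics on brains and spleens from mice dosed intraperitoneally at 3, 10, 30, 50 or 100 mg/kg, compared against vehicle-treated animals. Tissue lysed in 5× volume of detergent-free buffer and labeled with an ADP-acylphosphate probe. After workup and trypsin digestion, probe labeling was quantified by mass spectrometry across >150 protein and lipid kinases. Values reflect 5× dilution relative to intact tissue.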

Mus musculus [3] = experiment: Inhibition of LRRK2 autophosphorylation at Ser910 and Ser935 in C57BL/6 mouse brain at 10 mg/kg, ip by immunoblotting analysis relative to vehicle-treated control; type: functional, organism-based; set-up: dose 10 mg/kg
Mus musculus [4] = experiment: Inhibition of LRRK2 autophosphorylation at Ser910 and Ser935 in C57BL/6 mouse spleen at 100 mg/kg, ip by immunoblotting analysis relative to vehicle-treated control; type: functional, organism-based; set-up: dose 100 mg/kg
Mus musculus [5] = experiment: Inhibition of LRRK2 in C57BL/6 mouse brain at 100 mg/kg, ip by ADP-acylphosphate probe-based mass spectrometry relative to vehicle-treated control; type: functional; summary of the method: as §1
Mus musculus [6] = experiment: Inhibition of JNK3 in C57BL/6 mouse brain at 50 and 100 mg/kg, ip by ADP-acylphosphate probe-based mass spectrometry relative to vehicle-treated control; type: functional; conditions: C57BL/6, ip, route intraperitoneal; summary of the method: as §1
[7] = Oral bioavailability in mouse at 10 mg/kg; type: ADME, organism-based; conditions: in vivo
Summary of the method: (§2)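 Mouse pharmacokinetics run by a contract lab; parameters reported include oral bioavailability (%F), plasma AUClast and half-life. Full PK parameter set is given in the Supporting Information.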

Liver = experiment: Half life in mouse liver microsomes at 1 uM; type: ADME, Microsome
Summary of the method: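 Metabolic stability determined by incubation with mouse liver microsomes; half-life (T1/2) reported in minutes.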

Mus musculus [8] = experiment: Inhibition of LRRK2 in C57BL/6 mouse spleen at 30 to 100 mg/kg, ip by ADP-acylphosphate probe-based mass spectrometry relative to vehicle-treated control; type: functional; conditions: dose mg/kg 30-100; route intraperitoneal; summary of the method: as §1
Mus musculus [9] = experiment: Inhibition of LRRK2 in C57BL/6 mouse spleen at 10 mg/kg, ip by ADP-acylphosphate probe-based mass spectrometry relative to vehicle-treated control; type: functional; conditions: C57BL/6, Spleen, route intraperitoneal; summary of the method: as §1
[10] = molecular target: T1, MAP kinase-interacting serine/threonine-protein kinase 2 (Homo sapiens, UniProt Q9HBH9); experiment: Inhibition of MNK2 at 10 uM by radiometric assay
Summary of the method: (§3)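 Dundee panel of 138 kinases screened at 10 μM compound using radioactivity-based enzymatic assays. Activity was expressed relative to DMSO control.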

[11] = molecular target: T2, Mitogen-activated protein kinase kinase kinase 9 (Homo sapiens, UniProt P80192); experiment: Inhibition of MLK1 by radiometric assay
Summary of the method: (§4)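 Radioactivity-based enzymatic kinase assay run in the Dundee profiling panel of 138 kinases. Kinases were first screened at 10 μM inhibitor, with activity expressed relative to a DMSO control. A dose–response analysis then gave the IC50.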
Target sequence in this assay (P80192 whole entry): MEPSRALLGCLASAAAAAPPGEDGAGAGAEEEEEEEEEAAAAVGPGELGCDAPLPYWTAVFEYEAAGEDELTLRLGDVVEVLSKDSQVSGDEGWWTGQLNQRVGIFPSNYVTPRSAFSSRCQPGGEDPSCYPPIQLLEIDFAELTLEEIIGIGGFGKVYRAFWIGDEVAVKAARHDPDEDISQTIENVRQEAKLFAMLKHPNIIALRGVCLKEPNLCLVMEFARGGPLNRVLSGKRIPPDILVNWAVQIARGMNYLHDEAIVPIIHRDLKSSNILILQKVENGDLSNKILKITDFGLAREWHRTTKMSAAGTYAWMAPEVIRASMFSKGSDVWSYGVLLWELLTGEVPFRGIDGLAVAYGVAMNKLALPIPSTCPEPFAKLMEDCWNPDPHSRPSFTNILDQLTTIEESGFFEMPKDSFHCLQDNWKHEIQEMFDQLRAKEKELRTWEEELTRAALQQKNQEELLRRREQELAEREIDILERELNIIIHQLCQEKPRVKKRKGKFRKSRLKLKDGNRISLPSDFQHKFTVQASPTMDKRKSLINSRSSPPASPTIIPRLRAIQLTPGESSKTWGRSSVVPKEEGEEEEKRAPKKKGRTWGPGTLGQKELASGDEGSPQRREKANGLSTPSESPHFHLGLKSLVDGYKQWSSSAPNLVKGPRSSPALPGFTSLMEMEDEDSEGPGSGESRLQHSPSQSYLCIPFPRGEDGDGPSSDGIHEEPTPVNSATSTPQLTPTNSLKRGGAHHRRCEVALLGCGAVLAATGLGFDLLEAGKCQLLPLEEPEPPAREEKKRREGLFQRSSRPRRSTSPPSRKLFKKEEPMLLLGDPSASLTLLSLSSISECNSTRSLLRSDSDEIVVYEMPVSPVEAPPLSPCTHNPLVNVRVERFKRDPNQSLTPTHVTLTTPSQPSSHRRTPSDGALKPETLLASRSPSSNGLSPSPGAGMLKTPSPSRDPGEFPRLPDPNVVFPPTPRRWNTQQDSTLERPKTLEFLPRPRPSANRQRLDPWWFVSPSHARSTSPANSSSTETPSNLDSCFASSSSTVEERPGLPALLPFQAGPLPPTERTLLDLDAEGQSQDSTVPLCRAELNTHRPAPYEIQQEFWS

Mus musculus [12] = experiment: Inhibition of LRRK2 in ip dosed C57BL/6 mouse brain by ADP-acylphosphate probe-based mass spectrometry; type: functional, organism-based; summary of the method: as §1
Mus musculus [13] = experiment: Inhibition of JNK3 in ip dosed C57BL/6 mouse brain by ADP-acylphosphate probe-based mass spectrometry; type: functional, organism-based; summary of the method: as §1
Mus musculus [14] = experiment: Inhibition of JNK2 in ip dosed C57BL/6 mouse brain by ADP-acylphosphate probe-based mass spectrometry; type: functional, organism-based; summary of the method: as §1
Mus musculus [15] = experiment: Inhibition of LRRK2 in C57BL/6 mouse brain at 50 mg/kg, ip by ADP-acylphosphate probe-based mass spectrometry relative to vehicle-treated control; type: functional; conditions: C57BL/6, Brain, route intraperitoneal; summary of the method: as §1
Mus musculus [16] = experiment: Inhibition of LRRK2 autophosphorylation at Ser910 and Ser935 in C57BL/6 mouse brain at 100 mg/kg, ip by immunoblotting analysis relative to vehicle-treated control; type: functional, organism-based; set-up: dose 100 mg/kg
[17] = molecular target: T1, MAP kinase-interacting serine/threonine-protein kinase 2; experiment: Inhibition of MNK2 by radiometric assay; summary of the method: as §4
Target sequence in this assay (Q9HBH9 whole entry): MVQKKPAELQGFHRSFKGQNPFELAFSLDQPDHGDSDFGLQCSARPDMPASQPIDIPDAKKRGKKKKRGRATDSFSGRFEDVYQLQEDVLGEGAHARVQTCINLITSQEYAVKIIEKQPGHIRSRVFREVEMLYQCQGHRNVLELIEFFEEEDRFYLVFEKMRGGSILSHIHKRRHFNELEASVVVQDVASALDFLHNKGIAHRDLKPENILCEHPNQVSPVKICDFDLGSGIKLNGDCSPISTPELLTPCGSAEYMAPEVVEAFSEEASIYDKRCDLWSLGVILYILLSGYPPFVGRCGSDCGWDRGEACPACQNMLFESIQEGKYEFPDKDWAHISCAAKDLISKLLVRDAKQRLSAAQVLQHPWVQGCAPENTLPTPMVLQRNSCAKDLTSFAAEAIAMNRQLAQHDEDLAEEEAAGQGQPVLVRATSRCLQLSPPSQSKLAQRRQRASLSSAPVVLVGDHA

Mus musculus [18] = experiment: Inhibition of LRRK2 in C57BL/6 mouse spleen at 3 mg/kg, ip by ADP-acylphosphate probe-based mass spectrometry relative to vehicle-treated control; type: functional; conditions: C57BL/6, Spleen, route intraperitoneal; summary of the method: as §1
[19] = tested on: Mast/stem cell growth factor receptor Kit (Homo sapiens), P10721 [L576P]; experiment: Inhibition of cKIT L576P mutant at 1 uM by KinomeScan assay
[20] = molecular target: Leucine-rich repeat serine/threonine-protein kinase 2 (Mus musculus) (UniProt Q5S006); experiment: Inhibition of LRRK2 autophosphorylation at Ser910 and Ser935 Swiss mouse 3T3 cells by immunoblotting analysis; type: cell-based
Summary of the method: (§5)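 Mouse Swiss 3T3 cells or mouse embryonic fibroblasts were treated with DMSO or increasing concentrations of compound for 90 min. Lysates were immunoblotted for LRRK2 phospho-Ser910, phospho-Ser935 and total LRRK2. Immunoblots were run in duplicate and are representative of at least two independent experiments.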

Mus musculus [21] = experiment: AUClast in mouse at 10 mg/kg, po; type: ADME, organism-based, Plasma; set-up: time 0 - last, dose 10 mg/kg, route oral; conditions: in vivo; summary of the method: as §2
Mus musculus [22] = experiment: Inhibition of LRRK2 in C57BL/6 mouse brain at 30 mg/kg, ip by ADP-acylphosphate probe-based mass spectrometry relative to vehicle-treated control; type: functional; conditions: C57BL/6, Brain, route intraperitoneal; summary of the method: as §1
Mus musculus [23] = experiment: Inhibition of LRRK2 autophosphorylation at Ser910 and Ser935 in C57BL/6 mouse brain at 50 mg/kg, ip by immunoblotting analysis relative to vehicle-treated control; type: functional, organism-based; set-up: dose 50 mg/kg
[24] = molecular target: T2, Mitogen-activated protein kinase kinase kinase 9; experiment: Inhibition of MLK1 at 10 uM by radiometric assay; summary of the method: as §3
Target sequence in this assay (P80192 whole entry, looked up): as the sequence (P80192 whole entry) above

[25] = molecular target: Leucine-rich repeat serine/threonine-protein kinase 2 (Mus musculus) (UniProt Q5S006); experiment: Inhibition of LRRK2 autophosphorylation at Ser910 and Ser935 mouse embryonic fibroblast cells by immunoblotting analysis; type: cell-based; summary of the method: as §5
Mus musculus [26] = experiment: Inhibition of LRRK2 autophosphorylation at Ser910 and Ser935 in C57BL/6 mouse brain at 30 mg/kg, ip by immunoblotting analysis relative to vehicle-treated control; type: functional, organism-based; set-up: dose 30 mg/kg
Mus musculus [27] = experiment: Inhibition of TBK1 in ip dosed C57BL/6 mouse brain by ADP-acylphosphate probe-based mass spectrometry; type: functional, organism-based; summary of the method: as §1
Mus musculus [28] = experiment: Inhibition of JNK1 in ip dosed C57BL/6 mouse brain by ADP-acylphosphate probe-based mass spectrometry; type: functional, organism-based; summary of the method: as §1
Mus musculus [29] = experiment: Inhibition of LRRK2 autophosphorylation at Ser910 and Ser935 in C57BL/6 mouse spleen at 50 mg/kg, ip by immunoblotting analysis relative to vehicle-treated control; type: functional, organism-based; set-up: dose 50 mg/kg
Mus musculus [30] = experiment: Inhibition of LRRK2 in ip dosed C57BL/6 mouse spleen by ADP-acylphosphate probe-based mass spectrometry; type: functional, organism-based; summary of the method: as §1
Mus musculus [31] = experiment: Inhibition of JNK1 in C57BL/6 mouse brain at 50 and 100 mg/kg, ip by ADP-acylphosphate probe-based mass spectrometry relative to vehicle-treated control; type: functional; conditions: C57BL/6, ip, route intraperitoneal; summary of the method: as §1
Mus musculus [32] = experiment: Half life in mouse at 1 mg/kg, iv; type: ADME, organism-based; set-up: dose 1 mg/kg, route intravenous; conditions: in vivo; summary of the method: as §2
Mus musculus [33] = experiment: Inhibition of JNK2 in C57BL/6 mouse brain at 50 and 100 mg/kg, ip by ADP-acylphosphate probe-based mass spectrometry relative to vehicle-treated control; type: functional; conditions: C57BL/6, ip, route intraperitoneal; summary of the method: as §1
Mus musculus [34] = experiment: Inhibition of LRRK2 autophosphorylation at Ser910 and Ser935 in C57BL/6 mouse kidney at 100 mg/kg, ip by immunoblotting analysis relative to vehicle-treated control; type: functional, organism-based; set-up: dose 100 mg/kg
[35] = molecular target: Leucine-rich repeat serine/threonine-protein kinase 2 (Homo sapiens) (UniProt Q5S007); conditions: HEK293, 1 uM
[36] = tested on: Leucine-rich repeat serine/threonine-protein kinase 2 (Homo sapiens), Q5S007 [G2019S]; conditions: HEK293, 1 uM

Sequence of Leucine-rich repeat serine/threonine-protein kinase 2 (Mus musculus) (Q5S006 whole entry): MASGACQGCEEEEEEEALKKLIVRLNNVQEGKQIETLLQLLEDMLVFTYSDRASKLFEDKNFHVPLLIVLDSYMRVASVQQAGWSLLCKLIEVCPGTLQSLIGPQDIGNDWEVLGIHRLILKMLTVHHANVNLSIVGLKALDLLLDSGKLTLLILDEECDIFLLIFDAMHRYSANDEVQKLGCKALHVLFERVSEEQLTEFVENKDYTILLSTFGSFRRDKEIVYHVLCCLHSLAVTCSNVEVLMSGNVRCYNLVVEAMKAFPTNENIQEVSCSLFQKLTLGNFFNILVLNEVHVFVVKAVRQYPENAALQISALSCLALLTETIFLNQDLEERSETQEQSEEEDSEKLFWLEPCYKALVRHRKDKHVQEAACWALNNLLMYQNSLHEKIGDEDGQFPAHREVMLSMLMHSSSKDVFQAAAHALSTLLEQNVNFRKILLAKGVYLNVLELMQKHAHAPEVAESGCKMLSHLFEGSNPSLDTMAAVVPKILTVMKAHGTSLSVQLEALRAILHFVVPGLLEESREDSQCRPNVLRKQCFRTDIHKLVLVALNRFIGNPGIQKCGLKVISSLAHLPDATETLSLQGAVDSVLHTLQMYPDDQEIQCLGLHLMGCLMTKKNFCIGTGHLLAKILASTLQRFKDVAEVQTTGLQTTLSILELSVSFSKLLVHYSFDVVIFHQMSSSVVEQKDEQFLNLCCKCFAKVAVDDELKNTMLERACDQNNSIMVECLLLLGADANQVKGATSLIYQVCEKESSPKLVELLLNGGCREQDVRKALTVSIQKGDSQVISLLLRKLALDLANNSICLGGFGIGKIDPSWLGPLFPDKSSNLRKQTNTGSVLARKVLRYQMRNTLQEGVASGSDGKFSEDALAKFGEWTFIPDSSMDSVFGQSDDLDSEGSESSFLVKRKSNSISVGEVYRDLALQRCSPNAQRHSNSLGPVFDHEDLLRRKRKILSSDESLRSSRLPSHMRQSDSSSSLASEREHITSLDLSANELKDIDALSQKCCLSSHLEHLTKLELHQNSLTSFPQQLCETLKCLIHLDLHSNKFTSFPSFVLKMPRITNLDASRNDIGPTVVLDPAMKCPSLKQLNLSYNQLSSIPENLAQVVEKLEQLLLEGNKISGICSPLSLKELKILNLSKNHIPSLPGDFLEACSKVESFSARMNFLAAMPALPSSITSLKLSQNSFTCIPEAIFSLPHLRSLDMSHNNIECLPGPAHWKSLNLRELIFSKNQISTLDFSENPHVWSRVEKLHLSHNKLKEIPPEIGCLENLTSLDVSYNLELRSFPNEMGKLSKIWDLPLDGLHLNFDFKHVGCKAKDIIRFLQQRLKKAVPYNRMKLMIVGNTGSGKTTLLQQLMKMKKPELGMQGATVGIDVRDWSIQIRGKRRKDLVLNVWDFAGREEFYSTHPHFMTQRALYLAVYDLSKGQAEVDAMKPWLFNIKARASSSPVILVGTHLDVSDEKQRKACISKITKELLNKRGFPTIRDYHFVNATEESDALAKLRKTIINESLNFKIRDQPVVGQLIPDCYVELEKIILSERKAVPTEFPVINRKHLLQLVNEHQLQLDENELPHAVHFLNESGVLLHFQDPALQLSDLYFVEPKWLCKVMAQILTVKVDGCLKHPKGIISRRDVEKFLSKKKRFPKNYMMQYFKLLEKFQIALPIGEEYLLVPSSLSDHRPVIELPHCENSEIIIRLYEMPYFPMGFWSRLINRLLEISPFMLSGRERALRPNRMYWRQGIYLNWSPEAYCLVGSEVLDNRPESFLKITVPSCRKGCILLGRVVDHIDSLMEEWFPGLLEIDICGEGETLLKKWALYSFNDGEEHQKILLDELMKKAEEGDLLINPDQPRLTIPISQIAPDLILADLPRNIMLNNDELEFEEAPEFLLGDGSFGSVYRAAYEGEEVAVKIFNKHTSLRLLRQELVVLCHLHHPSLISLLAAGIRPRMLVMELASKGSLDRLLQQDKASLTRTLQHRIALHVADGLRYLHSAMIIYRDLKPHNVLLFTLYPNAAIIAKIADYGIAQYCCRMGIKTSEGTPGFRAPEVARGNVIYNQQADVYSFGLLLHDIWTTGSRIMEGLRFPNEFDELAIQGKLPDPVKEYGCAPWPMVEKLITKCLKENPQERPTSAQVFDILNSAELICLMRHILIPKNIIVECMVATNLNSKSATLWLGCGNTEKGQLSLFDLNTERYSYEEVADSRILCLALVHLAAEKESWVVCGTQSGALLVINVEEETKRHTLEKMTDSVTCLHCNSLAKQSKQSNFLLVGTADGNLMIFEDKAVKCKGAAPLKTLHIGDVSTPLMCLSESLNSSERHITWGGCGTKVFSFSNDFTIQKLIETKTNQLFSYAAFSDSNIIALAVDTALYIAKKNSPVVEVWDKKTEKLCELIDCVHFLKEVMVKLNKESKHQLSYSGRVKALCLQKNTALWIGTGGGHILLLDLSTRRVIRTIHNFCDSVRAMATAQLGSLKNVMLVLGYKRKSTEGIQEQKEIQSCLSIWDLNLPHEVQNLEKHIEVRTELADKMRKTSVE
Sequence of Mast/stem cell growth factor receptor Kit (Homo sapiens), P10721 [L576P] (P10721 whole entry L576P): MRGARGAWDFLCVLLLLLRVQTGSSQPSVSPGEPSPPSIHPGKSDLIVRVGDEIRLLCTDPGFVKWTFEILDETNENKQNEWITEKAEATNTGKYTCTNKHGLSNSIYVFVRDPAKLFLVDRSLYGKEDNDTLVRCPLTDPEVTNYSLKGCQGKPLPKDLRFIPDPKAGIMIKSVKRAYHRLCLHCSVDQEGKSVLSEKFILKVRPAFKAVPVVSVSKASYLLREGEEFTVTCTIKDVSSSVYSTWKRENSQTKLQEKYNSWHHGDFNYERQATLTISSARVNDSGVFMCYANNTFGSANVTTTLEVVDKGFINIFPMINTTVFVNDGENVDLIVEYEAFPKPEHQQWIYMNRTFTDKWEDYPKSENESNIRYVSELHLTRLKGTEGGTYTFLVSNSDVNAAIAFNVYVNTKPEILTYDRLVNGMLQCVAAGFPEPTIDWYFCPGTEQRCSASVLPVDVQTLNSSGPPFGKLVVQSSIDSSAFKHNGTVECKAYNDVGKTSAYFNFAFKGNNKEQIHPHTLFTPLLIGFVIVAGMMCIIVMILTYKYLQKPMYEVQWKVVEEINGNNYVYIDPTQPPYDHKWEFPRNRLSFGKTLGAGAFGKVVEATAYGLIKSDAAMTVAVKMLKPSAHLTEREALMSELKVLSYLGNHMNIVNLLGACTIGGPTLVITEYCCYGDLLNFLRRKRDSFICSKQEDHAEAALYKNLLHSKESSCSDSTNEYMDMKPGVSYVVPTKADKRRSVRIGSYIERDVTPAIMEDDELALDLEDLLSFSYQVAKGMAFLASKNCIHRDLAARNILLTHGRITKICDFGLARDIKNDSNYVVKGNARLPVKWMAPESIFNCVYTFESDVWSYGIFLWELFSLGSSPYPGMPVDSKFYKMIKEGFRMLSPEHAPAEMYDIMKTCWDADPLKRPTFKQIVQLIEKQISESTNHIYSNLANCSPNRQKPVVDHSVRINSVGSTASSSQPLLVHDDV

## CNc1nc(Nc2ccc(C(=O)N3CCOCC3)cc2OC)ncc1Cl
Mus musculus [1]
  inhibition: Active
Mus musculus [2]
  inhibition in vivo at 100 mg/kg: 35%
Mus musculus [3]
  inhibition: Active
Mus musculus [4]
  inhibition: Active
Mus musculus [5]; C57BL/6, Brain, route intraperitoneal
  inhibition in vivo at 100 mg/kg: 70%
Mus musculus [6]
  inhibition in vivo at 100 mg/kg: 35%
[7]
  bioavailability: 67%
Liver
  t1/2: 13 min
Mus musculus [8]
  inhibition (INH): >90%
Mus musculus [9]
  inhibition in vivo at 10 mg/kg: 80%
[10]
  inhibition: > 80%
[11]
  IC50: 2100 nM
Mus musculus [12]
  inhibition: Dose-dependent effect
Mus musculus [13]
  inhibition: Dose-dependent effect
Mus musculus [14]
  inhibition: Dose-dependent effect
Mus musculus [15]
  inhibition in vivo at 50 mg/kg: 70%
Mus musculus [16]
  inhibition: Active
[17]
  IC50: 600 nM
Mus musculus [18]
  inhibition in vivo at 3 mg/kg: 40%
[19]
  inhibition: Active
[20]
  inhibition: Dose-dependent effect
Mus musculus [21]
  AUClast: 502 ng·h/mL
Mus musculus [22]
  inhibition in vivo at 30 mg/kg: 40%
Mus musculus [23]
  inhibition: Active
[24]
  inhibition: > 80%
[25]
  inhibition: Dose-dependent effect
Mus musculus [26]
  inhibition: Active
Mus musculus [27]
  inhibition: Dose-dependent effect
Mus musculus [28]
  inhibition: Dose-dependent effect
Mus musculus [29]
  inhibition: Active
Mus musculus [30]
  inhibition: Dose-dependent effect
Mus musculus [31]
  inhibition in vivo at 100 mg/kg: 35%
Mus musculus [32]
  t1/2: 7.8 min
Mus musculus [33]
  inhibition in vivo at 100 mg/kg: 35%
Mus musculus [34]
  inhibition: Active

## COc1cc(C(=O)N2CCC(N3CCN(C)CC3)CC2)ccc1Nc1ncc2c(n1)N(C)c1ccccc1C(=O)N2C
Mus musculus [5]
  inhibition: inactive
[35]
  inhibition: Active
[36]
  inhibition: Active
